Measured values collected from several papers.
Each line is one published result; the experiments were not run side by side.
Target: Serine/threonine-protein kinase tousled-like 1 (TLK1, Homo sapiens, UniProt Q9UKI8)
Sequence (Q9UKI8 1-766, as in one of the studies): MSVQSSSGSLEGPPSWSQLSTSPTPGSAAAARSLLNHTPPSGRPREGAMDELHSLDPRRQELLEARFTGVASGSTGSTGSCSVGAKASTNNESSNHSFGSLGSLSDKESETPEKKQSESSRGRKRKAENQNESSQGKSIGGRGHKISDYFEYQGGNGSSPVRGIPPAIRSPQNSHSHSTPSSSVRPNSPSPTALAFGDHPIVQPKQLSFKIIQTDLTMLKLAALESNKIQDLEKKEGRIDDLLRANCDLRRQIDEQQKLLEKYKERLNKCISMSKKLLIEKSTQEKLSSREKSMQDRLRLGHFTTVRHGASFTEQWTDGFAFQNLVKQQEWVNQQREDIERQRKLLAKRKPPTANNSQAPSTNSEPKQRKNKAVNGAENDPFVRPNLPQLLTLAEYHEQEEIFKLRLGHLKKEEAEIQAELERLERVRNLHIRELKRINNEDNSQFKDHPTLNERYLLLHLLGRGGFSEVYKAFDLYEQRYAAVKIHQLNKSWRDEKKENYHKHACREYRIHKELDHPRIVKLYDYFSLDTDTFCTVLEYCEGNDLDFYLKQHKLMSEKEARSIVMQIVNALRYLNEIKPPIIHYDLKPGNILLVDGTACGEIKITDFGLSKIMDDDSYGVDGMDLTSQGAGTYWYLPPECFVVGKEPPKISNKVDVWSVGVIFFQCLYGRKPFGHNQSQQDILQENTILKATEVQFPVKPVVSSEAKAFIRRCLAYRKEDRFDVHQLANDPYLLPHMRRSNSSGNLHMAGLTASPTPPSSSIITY

`Cc1ccc(NC(=O)c2ccc(C)c(C(F)(F)F)c2)cc1C#Cc1nn(C2CCC(O)CC2)c2ncnc(N)c12` (stereo not shown) has a remaining signal of 95% (cell-free assay; 10 µM).
With `CN1CC(Oc2cnc(C#N)cc2-c2ccn3nc(NC(=O)C4CC4)cc3c2)C1` the inhibition was -13% (enzyme activity; inhibitor; 1 µM).
With `COc1cc(Nc2cnc(C#N)c(O[C@H](C)CN(C)C)n2)ncc1-c1cnn(C)c1` the remaining activity was 93% (enzyme activity; inhibitor; radiometric; 10 µM).
`CC(C)(O)[C@H]1CC[C@H](Nc2ccc3ncc(-c4cccc(C(F)(F)F)c4)n3n2)CC1` has a remaining activity of 94.2% (enzyme activity; inhibitor; 1 µM).
For `COc1ccc2c(O[C@@H]3C[C@H]4C(=O)N[C@]5(C(=O)O)CC5/C=C\CCCCC[C@H](NC(=O)OC5CCCC5)C(=O)N4C3)cc(-c3csc(NC(=O)C(C)C)n3)nc2c1C` (stereo partly shown), the remaining binding was 100% (cell-free assay; competition with immobilised ligand; 1 µM).
`COc1cc(Cl)c(C(=O)N[C@@H](CN[C@H]2CC[C@@H](N)CC2)Cc2ccc(C#N)cc2)cc1-c1ccc(CN[C@H](C)c2ccc(C)cc2)o1` gave a remaining activity of 94% (enzyme activity; inhibitor; 1 µM).
With `Cc1cnc(NC2CCOCC2)nc1-n1cnc(C(=O)NC(CN)c2cc(F)cc(Cl)c2)c1` (stereo not shown) the remaining activity was 99% (enzyme activity; inhibitor; radiometric; 1 µM).
For `Nc1ncnc2occ(-c3ccc(NC(=O)Nc4cc(C(F)(F)F)ccc4F)cc3)c12`, the remaining signal was 39% (cell-free assay; inhibitor; 20 µM).
For `C[C@@H](c1cccc(C#N)c1)n1cc(Cl)cc(C(N)=O)c1=N`, the remaining binding was 100% (cell-free assay; competition with immobilised ligand; 1 µM).
With `Cc1sc(C(=O)NC2COC2)cc1-n1cc(NC(=O)Nc2c(F)cccc2Cl)cn1` the remaining activity was 105% (enzyme activity; inhibitor; 10 µM).
`COc1cc(/C=C/C(=O)CC(=O)/C=C/c2ccc(O)c(OC)c2)ccc1O` gave an activity vs control of 128% (enzyme activity; inhibitor; 1 µM).
With `Cc1cc(NC(=O)c2cccc3cc(-c4cccc5[nH]nc(N)c45)ccc23)ccc1F` the activity vs control was 88% (enzyme activity; inhibitor; 0.1 µM).
The remaining activity of `CC(C)(C)c1nc2c(s1)c1nc(N)ncc1c1ccc(NS(=O)(=O)c3c(F)cccc3F)c(F)c12` is reported as 92% (enzyme activity; inhibitor; radiometric; 1 µM).
For `C[C@H](c1ccnc(Nc2nc3ccc(-c4cc(N(C)C)ncn4)cc3[nH]2)c1)N1CCN(C(=O)CC(F)(F)F)CC1`, the remaining binding was 76% (cell-free assay; competition with immobilised ligand; 0.1 µM).
`Cc1ccc(C(=O)Nc2ccc(CN3CCN(C)CC3)c(C(F)(F)F)c2)cc1C#Cc1cnc2cccnn12` has a remaining activity of 100% (enzyme activity; inhibitor; 23.5 nM).
`CC(C)(C)c1nc(-c2cccc(NS(=O)(=O)c3c(F)cccc3F)c2F)c(-c2ccnc(N)n2)s1` gave a remaining activity of 108% (enzyme activity; inhibitor; radiometric; 1 µM).
The activity vs control of `Cc1ccc(C(=O)NCc2ccsc2)cc1C#Cc1cn(C(C)C)c2ncnc(N)c12` is reported as 80% (enzyme activity; inhibitor; 1 µM).
`O=C(N1CCS(=O)(=O)CC1)N1C[C@H](c2ccc(OC(F)(F)F)cc2)C[C@H](c2nc(C3CC3)no2)C1` has a remaining binding of 94% (cell-free assay; competition with immobilised ligand; 1 µM).
With `O=C(Nc1cnn(-c2csc(C(=O)NC3COC3)c2)c1)Nc1c(F)cccc1Cl` the remaining activity was 53.4% (enzyme activity; inhibitor; 5 µM).
